Measurements pooled from the literature.
Protocols differ between the studies behind these lines.
Target: Sodium-dependent dopamine transporter (SLC6A3, Homo sapiens, UniProt Q01959)

CCCCCCCCCCCC(=O)OC[C@@H](COP(=O)(O)OCCNC(=O)c1ccc(Cn2c(=O)[nH]c3c(N)nc(OCCOC)nc32)cc1)OC(=O)CCCCCCCCCCC has an inhibition of 64% (ligand displacement; radioligand; 10 µM).
The inhibition of CN(CCN1CCC(OC(=O)Nc2ccccc2-c2ccccc2)CC1)C(=O)c1ccc(CN2CCC(C(N)=O)CC2)cc1 is reported as -4% (ligand displacement; radioligand; 1 µM).
With COCc1c(-c2cc3cc(C)cc(OC)c3s2)c2c(N)ncnn2c1CN1CCNC(=O)C1 the inhibition was 35% (ligand displacement; radioligand; 10 µM).
The inhibition of CN1CCN(c2ccnc(NCCc3ccccc3)n2)CC1 is reported as 98% (cell-free assay; 10 µM).
The inhibition of Clc1ccc2c(C3CCN(CCc4c[nH]c5ccccc45)CC3)c[nH]c2c1 is reported as 96% (ligand displacement; radioligand; 10 µM).
With COc1ccc(S(=O)(=O)N2CCCCC2)cc1C the inhibition was under 30% (ligand displacement; radioligand; 10 µM).
For Cc1cc2c(-c3ccco3)cnc(N[C@H]3CCN(C)C[C@@H]3C(=O)NC3CCCCC3)c2[nH]c1=O, the inhibition was 8.66% (cell-free assay; 10 µM).
With CCN(CC)CCCC[C@H](NC(=O)[C@H](CC(C)C)NC(=O)[C@H](C)NC(=O)[C@H](Cc1ccccc1)NC(=O)c1ccc(C(C)(C)C)cc1)C(=O)N[C@@H](CO)C(=O)OC the inhibition was 7% (ligand displacement; radioligand; 10 µM).
CC(C)N1CCC[C@H]1CNC(=O)c1cn(C2CCCC2)c(=O)c2c1c1ccccc1n2C has an inhibition of 42% (ligand displacement; radioligand; 10 µM).
CC(C)Cn1cnc2c(N)nc3ccccc3c21 gave an inhibition of 25% (ligand displacement; radioligand; 10 µM).
With Fc1ccc(C(OCCN2CCN(CCCc3ccccc3)CC2)c2ccc(F)cc2)cc1 the inhibition was 98% (transporter uptake; inhibitor; HEK293; 1 µM).
